The source made the active and inactive calls. The calls are words filed in the database; no cut-off is given here. Some results are limits rather than exact numbers.

For one series, the system named is A-431. Put plainly: Antiproliferative activity against human A431 cells after 72 hrs by MTT assay. Type of series: functional, cell-based. To be noted: A-431, 72 h. In a few lines:
(§1)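 HeLa, MCF-7 and A431 cells were kept in minimal essential medium with 10% fetal bovine serum, 1% non-essential amino acids and antibiotic-antimycotic, at 37 °C in humidified 5% CO₂. Cells were seeded at 5000 cells/well, left overnight, then given compound-containing medium. Read-out was MTT colorimetric, with cisplatin as positive control. IC₅₀ came from fitted sigmoidal dose–response curves.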

In series [1] the test system is HeLa. Briefly: Cell cycle arrest in human HeLa cells assessed as accumulation at G2/M phase after 24 hrs by flow cytometry. Type of series: functional, cell-based. In a few lines:
(§2)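 HeLa cells were treated at […] for 24 or 48 h. Then 200,000 cells per condition were trypsinized, PBS-washed, fixed in cold 70% ethanol for 30 min on ice, washed twice and PI-stained for DNA. 20,000 events were recorded and subG1, G1, S and G2/M percentages computed, with subG1 taken as apoptotic. Values are means of three determinations, tested against control.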
Background: A flow cytometer gives signals particle by particle.

Series [2] deals with HeLa. Briefly: Induction of apoptosis in human HeLa cells assessed as nuclear condensation after 24 hrs by Hoechst 33258 staining based fluorescence microscopy. Type of series: functional, cell-based. The essentials:
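Near-confluent HeLa cells were seeded at 5000 cells/well and exposed for 24 h to vehicle or compound at […]. Hoechst 33258 and PI were added at final 5 and 2 µg/mL, then incubated 1 h at 37 °C.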

The test system of series [3] is HeLa. Briefly: Cellular uptake in human HeLa cells after 24 hrs by fluorescence microscopy. Type of series: ADME, cell-based.
Series [4] has as its system HeLa. Briefly: Antiproliferative activity against human HeLa cells after 72 hrs by MTT assay. Type of series: functional, cell-based. In a few lines:
as §1
(In general: Formazan colour is commonly taken as a measure of viable cells.)

The test system of a further series is MCF7. Briefly: Antiproliferative activity against human MCF7 cells after 72 hrs by MTT assay. Type of series: functional, cell-based. Particulars: MCF7, 72 h. In a few lines:
as §1

Series [5] has as its system HeLa. Put plainly: Cell cycle arrest in human HeLa cells at 3 to 10 uM after 48 hrs by flow cytometry analysis. Type of series: functional, cell-based. The essentials: as §2
For series [6], the system named is HeLa. Put plainly: Cell cycle arrest in human HeLa cells assessed as accumulation at Sub-G1 phase at 3 to 10 uM after 24 hrs by flow cytometry analysis. Type of series: functional, cell-based. In a few lines:
as §2

Series [7] relates to HeLa. Put plainly: Cell cycle arrest in human HeLa cells assessed as accumulation at G2/M phase at 3 to 10 uM after 24 hrs by flow cytometry. Type of series: functional, cell-based. The essentials: as §2
The subject of series [8] is HeLa. Briefly: Cell cycle arrest in human HeLa cells assessed as accumulation at S phase at 3 to 10 uM after 24 hrs by flow cytometry analysis. Type of series: functional, cell-based. The essentials:
as §2

As usually defined, the IC50 is the point on the concentration scale where inhibition reaches its midpoint. With `CC(=O)O[C@H]1CC[C@@]2(C)[C@@H](CC[C@H]3[C@@H]4[C@H](n5cc(-c6ccccc6)nn5)C[C@H](O)[C@@]4(C)CC[C@@H]32)C1`, the IC50 was 20.7 µM in the series with A-431, 7.7 µM in the series on HeLa [4] and 19.2 µM with MCF7. Moreover, the Activity result in the series with HeLa [1] and with HeLa [2] was “Dose-dependent effect” throughout. Moreover, the Drug uptake entry in the series on HeLa [3] is listed as “Dose-dependent effect”. Also, the result in the series with HeLa [5] and with HeLa [6] was Active.
On to `CC(=O)O[C@H]1CC[C@@]2(C)[C@@H](CC[C@H]3[C@@H]4[C@H](n5cc(-c6ccc(F)cc6)nn5)C[C@H](O)[C@@]4(C)CC[C@@H]32)C1`, for which the half-maximal inhibitory concentration (IC50) in the series with A-431, in the series with HeLa [4] and with MCF7 was > 30 µM in each case.
On to `CCCc1ccc(-c2cn([C@@H]3C[C@H](O)[C@@]4(C)CC[C@H]5[C@@H](CC[C@H]6C[C@@H](OC(C)=O)CC[C@@]65C)[C@H]34)nn2)cc1`, for which the concentration for half-maximal inhibition (IC50) in the series on A-431 is > 30 µM; with HeLa [4], 6.52 µM; with MCF7, > 30 µM. Moreover, the result with HeLa [7] was inactive. In addition, the Activity entry with HeLa [2] is “Dose-dependent effect”. In addition, the Drug uptake entry in the series with HeLa [3] is “Dose-dependent effect”. For the same molecule, the outcome in the series with HeLa [8], with HeLa [5] and in the series with HeLa [6] was Active.
`CC(=O)O[C@H]1CC[C@@]2(C)[C@@H](CC[C@H]3[C@@H]4[C@H](n5cc(-c6ccc(C)cc6)nn5)C[C@H](O)[C@@]4(C)CC[C@@H]32)C1`: the figures for the half-maximal inhibitory concentration (IC50) in the series on A-431, with HeLa [4] and with MCF7 were 22.4 µM, 9.4 µM and 10.3 µM, respectively. Moreover, the Activity entry in the series on HeLa [1] and in the series with HeLa [2] was “Dose-dependent effect” throughout. Further, the Drug uptake entry with HeLa [3] is “Dose-dependent effect”. In addition, the result in the series with HeLa [5] and in the series on HeLa [6] was Active.
As to `COc1ccc2c(c1)CC[C@H]1[C@@H]3[C@H](n4cc(-c5ccccc5)nn4)C[C@H](O)[C@@]3(C)CC[C@H]21`, the IC50 was 1.7 µM with A-431, > 30 µM in the series on HeLa [4] and > 30 µM in the series on MCF7.
`COc1ccc2c(c1)CC[C@H]1[C@@H]3[C@H](n4cc(-c5ccccc5)nn4)CC(=O)[C@@]3(C)CC[C@H]21`: the IC50 in the series with A-431 stood at 4.77 µM; with HeLa [4], 14.9 µM; in the series on MCF7, 11.3 µM.
Taken in the same sequence, the figures for `CC(=O)O[C@H]1CC[C@@]2(C)[C@@H](CC[C@H]3[C@@H]4[C@H](n5cc(-c6ccc(F)cc6)nn5)CC(=O)[C@@]4(C)CC[C@@H]32)C1` were 16 µM, 11 µM and 3.39 µM.
Turning to `CC(=O)O[C@H]1CC[C@@]2(C)[C@@H](CC[C@H]3[C@@H]4[C@H](n5cc(-c6ccc(C)cc6)nn5)CC(=O)[C@@]4(C)CC[C@@H]32)C1`, the 50% inhibitory concentration (IC50) in the series with A-431 amounted to 10.7 µM; in the series with HeLa [4], 10.3 µM; with MCF7 it was 2.68 µM. The Activity result in the series with HeLa [1] and in the series with HeLa [2] was “Dose-dependent effect” in each case. For the same molecule, the Drug uptake result in the series with HeLa [3] was “Dose-dependent effect”.
In the case of `CCCc1ccc(-c2cn([C@@H]3CC(=O)[C@@]4(C)CC[C@H]5[C@@H](CC[C@H]6C[C@@H](OC(C)=O)CC[C@@]65C)[C@H]34)nn2)cc1`, the figures for the IC50 with A-431, in the series with HeLa [4] and with MCF7 were > 30 µM, 15 µM and 8.4 µM, respectively.
`CC(=O)O[C@H]1CC[C@@]2(C)[C@@H](CC[C@H]3[C@@H]4[C@H](n5cc(-c6ccccc6)nn5)CC(=O)[C@@]4(C)CC[C@@H]32)C1`: the results for the half-maximal inhibitory concentration (IC50) in the series with A-431, in the series with HeLa [4] and with MCF7 were 9.69 µM, 9.16 µM and 1.69 µM, respectively. The Activity result with HeLa [1] and in the series with HeLa [2] was “Dose-dependent effect” each time. The Drug uptake entry in the series on HeLa [3] was “Dose-dependent effect”. Further, the result with HeLa [5] and with HeLa [6] was Active.

The values above are taken from ChEMBL document CHEMBL1944543, “A facile 'click' approach to novel 15β-triazolyl-5α-androstane derivatives, and an evaluation of their antiproliferative activities in vitro” (Bioorg Med Chem, 2012).
